Reference: ChEMBL document CHEMBL5046221, “Identification of Pyrimidine-Based Lead Compounds for Understudied Kinases Implicated in Driving Neurodegeneration” (J Med Chem, 2022)

How the values were obtained:
[1] = target: Aurora kinase B (Homo sapiens) (UniProt Q96GD4); test: Inhibition of full length recombinant human AURKB using AKRRRLSSLRA as substrate at 1 uM incubated for 40 mins in presence of [gamma-33P-ATP] by radiometric scintillation assay relative to control
How it was run: (§1)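 Eurofins radiometric kinase assay with ATP at Km for each kinase. Compound was tested at a single 1 μM concentration in duplicate, and the result is reported as percent of control.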

[2] = target: T1, Serine/threonine-protein kinase 17A (Homo sapiens, UniProt Q9UEE5); test: Displacement of tracer K9 from NLuc fused DRAK1 (unknown origin) expressed in HEK293 cells by NanoBRET assay; type: cell-based
T1 sequence (Q9UEE5 whole entry): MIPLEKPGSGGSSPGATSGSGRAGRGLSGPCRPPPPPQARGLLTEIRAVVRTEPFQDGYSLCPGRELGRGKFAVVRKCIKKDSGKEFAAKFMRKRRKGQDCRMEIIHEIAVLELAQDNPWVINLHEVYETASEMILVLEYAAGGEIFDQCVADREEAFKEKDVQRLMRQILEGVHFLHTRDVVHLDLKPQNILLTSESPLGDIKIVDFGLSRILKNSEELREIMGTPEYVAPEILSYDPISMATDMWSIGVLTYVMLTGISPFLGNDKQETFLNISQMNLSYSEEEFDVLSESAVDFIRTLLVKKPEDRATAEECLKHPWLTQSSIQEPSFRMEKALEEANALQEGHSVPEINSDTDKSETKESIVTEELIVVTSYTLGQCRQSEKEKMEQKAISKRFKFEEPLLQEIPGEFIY

[3] = target: T2, MAP/microtubule affinity-regulating kinase 4 (Homo sapiens, UniProt Q96L34); test: Displacement of tracer K5 from NLuc fused MARK4 (unknown origin) expressed in HEK293 cells by NanoBRET assay; type: cell-based
T2 sequence (Q96L34 whole entry): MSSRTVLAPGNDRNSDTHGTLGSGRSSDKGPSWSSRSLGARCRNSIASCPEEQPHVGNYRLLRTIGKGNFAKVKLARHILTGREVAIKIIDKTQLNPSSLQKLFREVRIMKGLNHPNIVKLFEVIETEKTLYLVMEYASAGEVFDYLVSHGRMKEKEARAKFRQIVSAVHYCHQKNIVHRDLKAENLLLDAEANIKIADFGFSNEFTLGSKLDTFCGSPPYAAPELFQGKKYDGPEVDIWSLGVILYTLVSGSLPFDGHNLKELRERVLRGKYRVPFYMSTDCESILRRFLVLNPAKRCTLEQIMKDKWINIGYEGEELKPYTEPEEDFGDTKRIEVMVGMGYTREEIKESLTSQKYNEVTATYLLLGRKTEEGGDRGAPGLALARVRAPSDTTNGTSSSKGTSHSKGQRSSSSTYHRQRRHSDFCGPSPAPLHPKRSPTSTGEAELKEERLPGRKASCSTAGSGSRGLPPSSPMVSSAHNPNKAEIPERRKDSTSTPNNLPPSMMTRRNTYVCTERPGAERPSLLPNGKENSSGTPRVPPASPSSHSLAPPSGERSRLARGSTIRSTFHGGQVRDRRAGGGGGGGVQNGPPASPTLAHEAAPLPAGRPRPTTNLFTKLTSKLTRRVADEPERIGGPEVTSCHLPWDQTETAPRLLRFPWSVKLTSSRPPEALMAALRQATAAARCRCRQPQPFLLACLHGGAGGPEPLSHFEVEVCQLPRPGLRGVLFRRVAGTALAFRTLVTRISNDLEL

[4] = Inhibition of human TTBK1 (1 to 479 residues) using Casein as substrate measured after 40 mins in presence of [gamma33P]ATP by scintillation counting method
How it was run: (§2)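 Eurofins radiometric kinase assay run at ATP equal to Km for each kinase. 9-point dose–response in duplicate gives the IC50.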

[5] = target: MAP kinase-interacting serine/threonine-protein kinase 2 (Homo sapiens, UniProt Q9HBH9); test: Inhibition of full length recombinant human MKNK2 using myelin basic protein as substrate incubated for 40 mins in presence of [gamma-33P-ATP] by radiometric scintillation assay; how it was run: as §2
[6] = target: T3, BMP-2-inducible protein kinase (Homo sapiens, UniProt Q9NSY1); test: Inhibition of 1recombinant human BMP2K using myelin basic protein as substrate incubated for 120 mins in presence of [gamma-33P-ATP] by radiometric scintillation assay
[7] = target: Serine/threonine-protein kinase SIK2 (Homo sapiens, UniProt Q9H0K1); test: Inhibition of recombinant human SIK2 (1 to 276 residues) using KKKVSRSGLYRSPSMPENLNRPR as substrate measured after 40 mins in presence of [gamma33P]ATP by radiometric scintillation counting method; how it was run: as §2
Activin receptor type-1 = Activin receptor type-1 (Homo sapiens, UniProt Q04771); test: Inhibition of human ALK2 (147 to end residues) using casein as substrate incubated for 40 mins in presence of [gamma-33ATP] by scintillation counting based radiometry assay
How it was run: (§3)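 Eurofins radiometric enzymatic assay with ATP at Km for each kinase. IC50 was derived from a 9-point dose–response curve run in duplicate.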

[8] = target: Bone morphogenetic protein receptor type-1B (Homo sapiens, UniProt O00238); test: Inhibition of recombinant human BMPR1B (148 to end residues) using casein as substrate incubated for 40 mins in presence of [gamma-33P-ATP] by radiometric scintillation assay; how it was run: as §3
[9] = target: T4, Serine/threonine-protein kinase 17B (Homo sapiens) (UniProt O94768); test: Inhibition of full length recombinant human DRAK2 using KKRPQRRYSNVF as substrate at 1 uM incubated for 120 mins in presence of [gamma-33P-ATP] by radiometric scintillation assay relative to control; how it was run: as §1
T4 sequence (whole entry): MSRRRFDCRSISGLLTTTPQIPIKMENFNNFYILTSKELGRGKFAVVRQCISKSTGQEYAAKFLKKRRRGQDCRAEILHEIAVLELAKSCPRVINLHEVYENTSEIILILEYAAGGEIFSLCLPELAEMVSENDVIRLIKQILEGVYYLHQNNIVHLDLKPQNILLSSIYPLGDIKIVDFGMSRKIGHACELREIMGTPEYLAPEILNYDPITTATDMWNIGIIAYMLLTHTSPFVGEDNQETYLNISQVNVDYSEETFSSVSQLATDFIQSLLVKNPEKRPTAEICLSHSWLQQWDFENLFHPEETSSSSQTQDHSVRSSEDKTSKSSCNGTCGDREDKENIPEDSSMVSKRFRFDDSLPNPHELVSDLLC

[10] = target: T5, Serine/threonine-protein kinase 17A (Homo sapiens) (UniProt Q9UEE5); test: Inhibition of full length recombinant human DRAK1 using KKLNRTLSFAEPG as substrate at 1 uM incubated for 40 mins in presence of [gamma-33P-ATP] by radiometric scintillation assay relative to control; how it was run: as §1
T5 sequence (whole entry): T1 sequence (Q9UEE5 whole entry)

[11] = target: T3, BMP-2-inducible protein kinase; test: Residual activity of human BMP2K at 1 uM using peptide as substrate incubated for 120 mins in presence of [gamma-33P-ATP] by radiometric scintillation assay relative to control
[12] = target: Serine/threonine-protein kinase PRP4 homolog (Homo sapiens, UniProt Q13523); test: Inhibition of recombinant human PRP4 (663 to end residues) using casein as substrate incubated for 120 mins in presence of [gamma-33P-ATP] by radiometric scintillation assay; how it was run: as §3
Sequence of Serine/threonine-protein kinase PRP4 homolog (Q13523 whole entry): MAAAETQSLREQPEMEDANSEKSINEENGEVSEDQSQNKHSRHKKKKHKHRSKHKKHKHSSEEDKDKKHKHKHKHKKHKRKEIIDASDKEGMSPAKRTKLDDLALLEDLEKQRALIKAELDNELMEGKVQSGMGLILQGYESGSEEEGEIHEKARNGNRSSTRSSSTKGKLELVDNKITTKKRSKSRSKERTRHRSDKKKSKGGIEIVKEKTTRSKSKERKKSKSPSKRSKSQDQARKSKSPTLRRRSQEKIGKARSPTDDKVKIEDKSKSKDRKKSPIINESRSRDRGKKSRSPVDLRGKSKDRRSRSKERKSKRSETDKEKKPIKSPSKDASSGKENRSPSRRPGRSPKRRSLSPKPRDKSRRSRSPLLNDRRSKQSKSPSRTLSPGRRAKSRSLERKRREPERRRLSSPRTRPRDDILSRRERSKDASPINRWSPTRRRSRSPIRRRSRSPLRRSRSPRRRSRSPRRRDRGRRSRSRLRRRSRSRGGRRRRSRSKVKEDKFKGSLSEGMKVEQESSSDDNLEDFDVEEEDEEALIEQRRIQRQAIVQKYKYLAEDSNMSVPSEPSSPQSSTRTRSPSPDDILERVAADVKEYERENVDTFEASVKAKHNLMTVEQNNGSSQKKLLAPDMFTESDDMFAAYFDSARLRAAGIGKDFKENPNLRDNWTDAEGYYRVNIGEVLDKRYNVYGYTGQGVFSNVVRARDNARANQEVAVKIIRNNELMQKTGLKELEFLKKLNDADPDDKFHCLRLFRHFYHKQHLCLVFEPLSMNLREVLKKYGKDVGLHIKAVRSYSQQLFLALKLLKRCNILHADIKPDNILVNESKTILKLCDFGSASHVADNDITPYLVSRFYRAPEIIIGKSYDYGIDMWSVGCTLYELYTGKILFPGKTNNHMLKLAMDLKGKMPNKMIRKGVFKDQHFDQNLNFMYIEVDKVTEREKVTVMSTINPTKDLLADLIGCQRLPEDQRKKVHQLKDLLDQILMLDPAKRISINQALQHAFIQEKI

Sequence of Aurora kinase B (Homo sapiens) (Q96GD4 whole entry): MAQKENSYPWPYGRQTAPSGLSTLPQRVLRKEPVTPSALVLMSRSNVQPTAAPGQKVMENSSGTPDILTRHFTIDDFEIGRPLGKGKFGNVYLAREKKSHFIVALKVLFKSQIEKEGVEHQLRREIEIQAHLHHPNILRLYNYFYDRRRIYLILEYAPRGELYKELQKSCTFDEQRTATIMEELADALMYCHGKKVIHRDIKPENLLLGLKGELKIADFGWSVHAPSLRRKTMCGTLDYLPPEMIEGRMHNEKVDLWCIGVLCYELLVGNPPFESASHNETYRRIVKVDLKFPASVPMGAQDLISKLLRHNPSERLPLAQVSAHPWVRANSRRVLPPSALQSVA
T3 sequence (Q9NSY1 whole entry, looked up, the tested form may be a part): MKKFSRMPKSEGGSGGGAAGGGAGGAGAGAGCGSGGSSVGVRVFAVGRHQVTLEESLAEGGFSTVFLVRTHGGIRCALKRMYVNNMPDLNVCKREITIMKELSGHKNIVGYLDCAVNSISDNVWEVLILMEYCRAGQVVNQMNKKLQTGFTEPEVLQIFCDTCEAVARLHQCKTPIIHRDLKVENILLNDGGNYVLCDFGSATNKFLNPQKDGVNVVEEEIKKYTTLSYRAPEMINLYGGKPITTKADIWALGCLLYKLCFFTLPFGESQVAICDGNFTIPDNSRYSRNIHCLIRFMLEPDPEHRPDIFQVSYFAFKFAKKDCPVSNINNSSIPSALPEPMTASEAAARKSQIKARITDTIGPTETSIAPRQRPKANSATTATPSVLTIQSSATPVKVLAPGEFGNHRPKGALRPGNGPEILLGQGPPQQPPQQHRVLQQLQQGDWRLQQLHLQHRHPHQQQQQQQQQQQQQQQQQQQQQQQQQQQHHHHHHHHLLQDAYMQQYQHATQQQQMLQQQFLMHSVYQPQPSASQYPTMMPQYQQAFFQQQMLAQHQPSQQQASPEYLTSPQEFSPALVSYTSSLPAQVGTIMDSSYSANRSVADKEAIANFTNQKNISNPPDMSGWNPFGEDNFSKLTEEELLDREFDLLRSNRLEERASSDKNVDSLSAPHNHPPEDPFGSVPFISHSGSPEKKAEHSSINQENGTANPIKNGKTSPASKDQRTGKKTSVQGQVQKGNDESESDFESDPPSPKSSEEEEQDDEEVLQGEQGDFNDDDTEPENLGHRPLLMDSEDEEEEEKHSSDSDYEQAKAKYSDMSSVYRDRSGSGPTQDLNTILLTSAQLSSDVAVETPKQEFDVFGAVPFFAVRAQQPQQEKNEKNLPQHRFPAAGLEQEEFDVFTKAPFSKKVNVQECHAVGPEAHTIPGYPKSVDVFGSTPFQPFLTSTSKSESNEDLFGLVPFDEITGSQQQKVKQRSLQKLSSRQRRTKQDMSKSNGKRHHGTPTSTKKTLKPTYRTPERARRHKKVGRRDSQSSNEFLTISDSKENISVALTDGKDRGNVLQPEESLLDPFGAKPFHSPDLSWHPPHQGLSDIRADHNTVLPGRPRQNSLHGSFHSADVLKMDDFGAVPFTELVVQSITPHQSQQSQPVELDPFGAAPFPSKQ
Sequence of Activin receptor type-1 (Q04771 whole entry): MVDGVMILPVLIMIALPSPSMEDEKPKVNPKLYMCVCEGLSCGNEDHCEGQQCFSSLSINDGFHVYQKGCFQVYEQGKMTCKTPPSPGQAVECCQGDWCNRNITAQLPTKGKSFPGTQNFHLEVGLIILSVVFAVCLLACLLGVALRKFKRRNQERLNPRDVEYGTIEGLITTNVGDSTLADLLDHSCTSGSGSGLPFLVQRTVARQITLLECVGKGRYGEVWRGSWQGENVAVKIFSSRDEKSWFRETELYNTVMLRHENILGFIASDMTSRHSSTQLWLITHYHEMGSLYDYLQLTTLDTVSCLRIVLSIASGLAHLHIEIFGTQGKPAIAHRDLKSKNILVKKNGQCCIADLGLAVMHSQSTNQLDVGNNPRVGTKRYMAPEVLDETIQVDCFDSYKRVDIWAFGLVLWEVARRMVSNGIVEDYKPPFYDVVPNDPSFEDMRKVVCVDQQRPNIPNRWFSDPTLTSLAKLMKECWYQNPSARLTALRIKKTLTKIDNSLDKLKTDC
Sequence of Serine/threonine-protein kinase SIK2 (Q9H0K1 whole entry, the tested form may be a part): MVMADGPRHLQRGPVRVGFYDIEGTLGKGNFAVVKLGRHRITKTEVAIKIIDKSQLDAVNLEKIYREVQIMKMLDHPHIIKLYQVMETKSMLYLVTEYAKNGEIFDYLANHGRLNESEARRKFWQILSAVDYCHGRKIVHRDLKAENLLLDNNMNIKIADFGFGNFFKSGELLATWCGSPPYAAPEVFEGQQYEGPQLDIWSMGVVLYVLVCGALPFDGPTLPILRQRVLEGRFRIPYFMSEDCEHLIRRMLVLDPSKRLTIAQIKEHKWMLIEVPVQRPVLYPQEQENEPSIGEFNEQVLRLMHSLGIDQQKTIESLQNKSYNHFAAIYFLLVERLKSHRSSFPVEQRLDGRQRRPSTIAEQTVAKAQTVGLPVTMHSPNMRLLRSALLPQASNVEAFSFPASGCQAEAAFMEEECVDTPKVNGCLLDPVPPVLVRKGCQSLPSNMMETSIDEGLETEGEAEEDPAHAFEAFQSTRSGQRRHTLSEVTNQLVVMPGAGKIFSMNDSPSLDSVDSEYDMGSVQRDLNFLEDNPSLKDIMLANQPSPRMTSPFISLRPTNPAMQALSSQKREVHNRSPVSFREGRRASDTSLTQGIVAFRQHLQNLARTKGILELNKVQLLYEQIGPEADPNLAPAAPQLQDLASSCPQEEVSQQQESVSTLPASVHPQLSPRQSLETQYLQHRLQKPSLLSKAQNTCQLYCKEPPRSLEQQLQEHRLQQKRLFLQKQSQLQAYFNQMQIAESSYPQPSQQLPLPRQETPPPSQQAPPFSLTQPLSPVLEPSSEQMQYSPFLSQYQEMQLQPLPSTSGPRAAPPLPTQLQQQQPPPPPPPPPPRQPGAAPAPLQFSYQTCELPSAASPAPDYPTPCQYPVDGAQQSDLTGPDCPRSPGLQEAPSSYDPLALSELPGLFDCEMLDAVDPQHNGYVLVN
Sequence of MAP kinase-interacting serine/threonine-protein kinase 2 (Q9HBH9 whole entry): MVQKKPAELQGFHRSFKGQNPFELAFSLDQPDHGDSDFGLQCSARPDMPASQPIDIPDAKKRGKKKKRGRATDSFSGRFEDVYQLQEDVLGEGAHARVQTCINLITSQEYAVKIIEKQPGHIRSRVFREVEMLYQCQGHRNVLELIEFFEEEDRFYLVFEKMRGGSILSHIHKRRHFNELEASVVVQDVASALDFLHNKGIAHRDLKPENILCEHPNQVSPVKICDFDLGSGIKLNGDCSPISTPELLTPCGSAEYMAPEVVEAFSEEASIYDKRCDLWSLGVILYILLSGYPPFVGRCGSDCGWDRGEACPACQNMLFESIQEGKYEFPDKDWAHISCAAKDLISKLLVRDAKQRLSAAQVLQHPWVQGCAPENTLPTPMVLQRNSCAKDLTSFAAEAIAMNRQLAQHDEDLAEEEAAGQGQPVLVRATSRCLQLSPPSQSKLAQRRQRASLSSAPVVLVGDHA
Sequence of Bone morphogenetic protein receptor type-1B (O00238 whole entry): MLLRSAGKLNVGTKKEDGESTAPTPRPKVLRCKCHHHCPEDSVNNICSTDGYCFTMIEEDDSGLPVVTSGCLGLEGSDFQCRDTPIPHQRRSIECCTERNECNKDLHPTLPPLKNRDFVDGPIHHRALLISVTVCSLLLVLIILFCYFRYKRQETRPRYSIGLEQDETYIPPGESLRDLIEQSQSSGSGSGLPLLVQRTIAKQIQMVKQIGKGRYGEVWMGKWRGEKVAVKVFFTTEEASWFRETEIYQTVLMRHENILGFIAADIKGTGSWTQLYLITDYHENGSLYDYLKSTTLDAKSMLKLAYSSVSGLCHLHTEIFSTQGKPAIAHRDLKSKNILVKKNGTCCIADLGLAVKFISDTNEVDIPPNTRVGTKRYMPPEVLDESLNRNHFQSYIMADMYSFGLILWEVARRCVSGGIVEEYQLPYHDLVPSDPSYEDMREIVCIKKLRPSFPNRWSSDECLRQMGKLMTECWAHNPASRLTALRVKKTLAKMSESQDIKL

Row | Compound | % control [1] [%] | IC50 [2] [µM] | IC50 [3] [µM] | IC50 [4] [µM] | IC50 [5] [µM] | IC50 [6] [µM] | IC50 [7] [µM] | IC50 (Activin receptor type-1) [µM] | IC50 [8] [µM] | % control [9] [%] | % control [10] [%] | % control [11] [%] | IC50 [12] [µM]
1 | NS(=O)(=O)c1ccc(CNc2nc(Nc3cccc(NC(=O)N4CCCC4)c3)ncc2Br)cc1 | 6 | > 10 | > 10 | 0.192 | 1.01 | 0.488 |  |  |  |  |  |  | 
2 | c1cc(CN2CCOCC2)cc(Nc2nccc(NCCc3cnc[nH]3)n2)c1 | 5 | > 10 | > 10 |  |  |  | 0.185 | 0.537 | 9.03 | 65 | 78 | 58 | 
3 | NS(=O)(=O)c1ccc(CNc2nc(Nc3cccc(CN4CCOCC4)c3)ncc2C2CC2)cc1 | 51 | > 10 | > 10 | 0.187 |  |  |  |  |  |  |  |  | 
4 | NS(=O)(=O)c1ccc(CNc2nc(Nc3cccc(CN4CCOCC4)c3)ncc2Br)cc1 | 7 | > 10 | > 10 | 0.066 |  |  |  |  |  |  |  |  | > 10
